{
  "source": "ChEMBL document CHEMBL4190282",
  "about": "“The Conjugated Double Bond of Coniferyl Aldehyde Is Essential for Heat Shock Factor 1 Mediated Cytotoprotection” (J Nat Prod, 2017)",
  "key": {"[1]": {"test_system": "L132", "assay": "Cytoprotective activity against cisplatin-induced cell death in human L-132 cells at 3 uM pretreated for 1 hr followed by cisplatin addition measured after 24 hrs by FACS analysis", "type": "functional, cell-based", "outline": "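L132 cells in RPMI with 10% FBS. 1 h pretreatment at 3 μM, then 0.5 μM paclitaxel or 20 μM cisplatin for 24 h, or 10 Gy γ-rays for 48 h. Cells trypsinized, washed, stained with propidium iodide and analysed by flow cytometry. Means ± SD of ≥3 independent experiments, fold-change vs negative control.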"}, "[2]": {"test_system": "L132", "assay": "Cytoprotective activity against cisplatin-induced PARP cleavage in human L-132 cells at 3 uM pretreated for 1 hr followed by cisplatin addition measured after 24 hrs by immunoblotting analysis", "type": "functional, cell-based", "outline": "(§1)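 Human embryonic lung L132 cells in RPMI with 10% FBS. 1 h pretreatment at 3 μM, then 0.5 μM paclitaxel or 20 μM cisplatin for 24 h, or 10 Gy 137Cs γ-rays (3.81 Gy/min) for 48 h. Cleaved PARP and caspase-3 immunoblotted (ECL); bands normalized to loading control, fold-change vs negative control, ≥3 independent experiments.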"}, "[3]": {"test_system": "L132", "assay": "Cytoprotective activity against IR-induced caspase3 cleavage in human L-132 cells at 3 uM pretreated for 1 hr followed by 10 Gy irradiation measured after 48 hrs by immunoblotting analysis", "type": "functional, cell-based", "outline": "as §1"}, "[4]": {"molecular_target": "T1, Heat shock factor protein 1 (Homo sapiens) (UniProt Q00613)", "T1 sequence (whole entry)": "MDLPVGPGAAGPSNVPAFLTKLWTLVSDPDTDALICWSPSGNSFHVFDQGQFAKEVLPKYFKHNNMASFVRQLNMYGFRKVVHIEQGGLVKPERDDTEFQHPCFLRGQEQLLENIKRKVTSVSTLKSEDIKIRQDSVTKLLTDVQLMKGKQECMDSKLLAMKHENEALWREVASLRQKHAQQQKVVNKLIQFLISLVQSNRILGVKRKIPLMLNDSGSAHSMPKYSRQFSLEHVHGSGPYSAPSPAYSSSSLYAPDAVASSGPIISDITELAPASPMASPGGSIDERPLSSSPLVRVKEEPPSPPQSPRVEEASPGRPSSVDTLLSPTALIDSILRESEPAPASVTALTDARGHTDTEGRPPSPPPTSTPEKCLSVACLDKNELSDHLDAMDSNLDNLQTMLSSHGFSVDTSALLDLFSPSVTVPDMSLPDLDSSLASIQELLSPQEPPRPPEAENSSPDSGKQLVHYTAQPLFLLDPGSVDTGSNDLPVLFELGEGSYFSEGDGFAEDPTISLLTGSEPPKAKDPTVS", "assay": "Activation of HSF1 in human L132 cells assessed as increase in HSP70 protein levels at 3 uM after 12 hrs by immunoblotting analysis", "type": "cell-based", "outline": "(§2)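 L132 cells treated at 3 μM for 12 h, or at various doses for 12 h, or at 3 μM over a time course. Lysates resolved by SDS-PAGE, blotted to nitrocellulose, milk-blocked, primary antibodies 18 h at 4 °C, ECL detection. HSP27, HSP70 and Ser326-phospho-HSF1 bands normalized to loading control; ≥3 independent experiments; celastrol 1 μM positive control.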"}, "[5]": {"test_system": "MEF", "assay": "Cytoprotective activity against cisplatin-induced caspase3 cleavage in HSF1 deficient MEF at 3 uM pretreated for 1 hr followed by cisplatin addition measured after 24 hrs by immunoblotting analysis", "type": "functional, cell-based", "conditions": "Mus musculus", "outline": "(§3)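 HSF1+/+ or HSF1−/− MEFs in DMEM with heat-inactivated 10% FBS, nonessential amino acids, glutamine, HEPES, 37 °C, 5% CO2. 1 h pretreatment at 3 μM, then 0.5 μM paclitaxel or 20 μM cisplatin for 24 h, or 10 Gy 137Cs γ-rays (3.81 Gy/min) for 48 h. Cleaved PARP and caspase-3 immunoblotted; bands normalized to loading control, fold-change vs negative control, ≥3 independent experiments.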"}, "[6]": {"test_system": "Mus musculus", "assay": "Protection against IR-induced reduction in circulating lymphocytes in ICR mouse at 10 mg/kg, ip administered once before and three times after 4.5 Gy irradiation measured after 9 days", "type": "functional, organism-based", "outline": "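Female ICR mice (5–6 weeks) given 4.5 Gy whole-body IR, dosed ip at 10 mg/kg once before and three times after IR; 5 per group, sacrificed day 9. BM cellularity from H&E (hematopoietic cells per 200×200 μm area); peripheral WBC, lymphocytes, neutrophils; Ki67 IHC counted in five fields per femur; relative spleen weight vs control. Means ± SD, Student's t test.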"}, "[7]": {"molecular_target": "T1, Heat shock factor protein 1 (Homo sapiens)", "assay": "Activation of HSF1 in human NCI-H460 cells expressing pGL4-hsp25 construct assessed as upregulation of hsp25 promoter activity at 10 to 30 uM after 12 hrs by luciferase reporter gene assay", "type": "cell-based", "outline": "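NCI-H460 cells stably carrying hsp25 or hsp70 promoter–luciferase reporters, seeded, treated after 24 h at 10 or 30 μM and harvested 12 h later. Lysate luciferase normalized to β-galactosidase; mean of three independent experiments, fold-change vs negative control.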"}, "[8]": {"test_system": "MEF", "assay": "Cytoprotective activity against IR-induced caspase3 cleavage in HSF1 deficient MEF at 3 uM pretreated for 1 hr followed by 10 Gy irradiation measured after 48 hrs by immunoblotting analysis", "type": "functional, cell-based", "conditions": "Mus musculus", "outline": "as §3"}, "[9]": {"molecular_target": "T2, Heat shock factor protein 1 (Mus musculus) (UniProt P38532)", "T2 sequence (whole entry)": "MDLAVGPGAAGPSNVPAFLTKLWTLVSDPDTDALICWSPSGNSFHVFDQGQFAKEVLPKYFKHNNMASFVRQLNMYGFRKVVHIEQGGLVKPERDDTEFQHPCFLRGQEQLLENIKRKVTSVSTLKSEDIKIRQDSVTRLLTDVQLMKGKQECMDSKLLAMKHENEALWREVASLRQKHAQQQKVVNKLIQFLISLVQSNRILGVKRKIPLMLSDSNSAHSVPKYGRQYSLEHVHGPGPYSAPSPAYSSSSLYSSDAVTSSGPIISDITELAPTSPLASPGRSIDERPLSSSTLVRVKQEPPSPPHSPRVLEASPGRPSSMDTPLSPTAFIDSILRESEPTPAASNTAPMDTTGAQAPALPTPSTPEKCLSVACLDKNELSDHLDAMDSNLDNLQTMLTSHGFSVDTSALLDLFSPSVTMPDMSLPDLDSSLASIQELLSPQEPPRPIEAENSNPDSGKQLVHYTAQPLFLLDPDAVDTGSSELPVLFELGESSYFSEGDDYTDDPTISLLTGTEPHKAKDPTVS", "assay": "Activation of HSF1 in MEF assessed as protection against IR-induced caspase3 cleavage at 3 uM pretreated for 1 hr followed by 10 Gy irradiation measured after 48 hrs by immunoblotting analysis", "type": "cell-based", "outline": "as §3"}, "[10]": {"molecular_target": "T1, Heat shock factor protein 1 (Homo sapiens)", "assay": "Activation of HSF1 in human L132 cells assessed as increase in HSP70 protein levels at 3 uM after 6 to 24 hrs by immunoblotting analysis", "type": "cell-based", "outline": "as §2"}, "[11]": {"test_system": "MEF", "assay": "Cytoprotective activity against paclitaxel-induced PARP cleavage in HSF1 deficient MEF at 3 uM pretreated for 1 hr followed by paclitaxel addition measured after 24 hrs by immunoblotting analysis", "type": "functional, cell-based", "conditions": "Mus musculus", "outline": "as §3"}, "[12]": {"test_system": "Mus musculus", "assay": "Protection against IR-induced reduction of food and water intake in ICR mouse at 5 to 10 mg/kg, ip administered once before and three times after 7 Gy irradiation measured daily for 30 days", "type": "functional, organism-based", "outline": "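Female ICR mice (5–6 weeks, 25–30 g) given 7 Gy whole-body IR; dosed ip at 5 or 10 mg/kg once before and three times after IR, DMSO stock diluted in modified PBS. Survival days and radiation sickness signs checked twice daily; 10 mice per group.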"}},
  "note": "Calls of active or inactive are those of the source. The calls are words filed in the database; no cut-off is given here.",
  "data": [
    {"smiles": "COc1cc(/C=C/CO)ccc1O", "note": "[CONIFERYL ALCOHOL]", "values": [
      {"measurement": "Activity", "setting": "[1]", "result": "Active"},
      {"measurement": "Activity", "setting": "[2]", "result": "Active"},
      {"measurement": "Activity", "setting": "[3]", "result": "Active"},
      {"measurement": "Activity", "setting": "[4]", "result": "Active"},
      {"measurement": "Activity", "setting": "[5]", "result": "inactive"},
      {"measurement": "Activity", "setting": "[6]", "result": "Active"},
      {"measurement": "Activity", "setting": "[7]", "result": "Active"},
      {"measurement": "Activity", "setting": "[8]", "result": "inactive"},
      {"measurement": "Activity", "setting": "[9]", "result": "Active"},
      {"measurement": "Activity", "setting": "[10]", "result": "Active"},
      {"measurement": "Activity", "setting": "[11]", "result": "inactive"},
      {"measurement": "Activity", "setting": "[12]", "result": "Active"}
    ]},
    {"smiles": "COc1cc(/C=C/C=O)ccc1O", "note": "[CONIFERYL ALDEHYDE]", "values": [
      {"measurement": "Activity", "setting": "[1]", "result": "Active"},
      {"measurement": "Activity", "setting": "[2]", "result": "Active"},
      {"measurement": "Activity", "setting": "[3]", "result": "Active"},
      {"measurement": "Activity", "setting": "[4]", "result": "Active"},
      {"measurement": "Activity", "setting": "[5]", "result": "inactive"},
      {"measurement": "Activity", "setting": "[6]", "result": "Active"},
      {"measurement": "Activity", "setting": "[7]", "result": "Active"},
      {"measurement": "Activity", "setting": "[8]", "result": "inactive"},
      {"measurement": "Activity", "setting": "[9]", "result": "Active"},
      {"measurement": "Activity", "setting": "[10]", "result": "Active"},
      {"measurement": "Activity", "setting": "[11]", "result": "inactive"},
      {"measurement": "Activity", "setting": "[12]", "result": "Active"}
    ]}
  ]
}
